From PMC2386536 (The Journal of Endocrinology, 2008)

Assays:
[1] = tested on: ischaemia–reperfusion injury in the rat; experiment: EPR free radical production from hearts after in vivo ischaemia–reperfusion; settings: CP-H spin trap
In short: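 Hearts were excised after in vivo ischaemia–reperfusion (45 min/2 h) and perfused retrogradely with warmed, gassed Krebs–Henseleit. With the LCA snare re-tied, 10 μl of 10−1 M CP-H spin trap was injected above the heart and 500 μl perfusate (drops 6–11) collected, four times per heart and averaged. This was repeated with the snare released, then with 500 U SOD. Samples were incubated at 37 °C for 20 min and read by EPR.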

[2] = mean arterial blood pressure and heart rate during ischaemia–reperfusion; format: in vivo, rat; settings: data not shown
In short: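 They were then dosed with test compound or vehicle for 5 days, with the last dose 2–3 h before surgery. Under pentobarbitone anaesthesia (60 mg/kg i.p.), MABP was recorded via a carotid artery cannula. The protocol was 20-min stabilisation, 45-min LCA occlusion, then 2-h reperfusion.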

[3] = tested on: ischaemia and reperfusion in the rabbit; settings: in vivo; cited from earlier work

Compound | free radical production from the AAR compared with placebo/vehicle [1] | effect on MABP pattern and MABP at end of ischaemia or reperfusion [2] | cardioprotection / infarct size [3]
C[C@]12CC[C@@H]3c4ccc(O)cc4CC[C@H]3[C@@H]1CC[C@@H]2O [17βE2, 17β-oestradiol] | Significantly fewer free radicals | did not have a significant effect | 
CCCc1c(-c2ccc(O)cc2)nn(-c2ccc(O)cc2)c1-c1ccc(O)cc1 [PPT, 4,4,4-4 propyl-(1H)-pyrazole 1,3,5-triyltrisphenol] |  |  | reduced infarct size
